A short description of the series: Toxicity liver stage against HepG2, at 10uM. The class given is cell-based. The arrangement: test concentration 10 uM, cell line HepG2-A16-CD81EGFP. To be noted: human, HepG2-A16-CD81EGFP cells; read-out: INHIBITION
The essentials:
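Uninfected HepG2-A16-CD81EGFP cells, 3 × 10^3 per well, 1536-well, plated on prespotted compound at 10 μM final, parasite-free screening media added to match infected plates; puromycin 10 μM positive, DMSO 0.5% negative; run in parallel with 48 h PbLuc assay at 37 °C, 5% CO2; viability by CellTiter-Glo luminescence, normalized to controls.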

As for `Cc1nc(C2CCNC2)nc2c1CCC(=O)N2CC(C)C` (centres undefined), the cytotoxicity at 10 µM is 2.04%.
With `COCCC(=O)N[C@H]1CN(c2nc(C)c3c(n2)CCCC3)C[C@@H]1C1CC1`, the cytotoxicity at 10 µM is -12.8%.
`O=c1c(NCCO)c(N2CCN(c3ccccc3)CC2)c1=O`: the cytotoxicity at 10 µM is -6.95%.
`Cc1nn(C)c2cnn(CC(=O)NCc3ccccc3F)c12`: the cytotoxicity at 10 µM is 7.8%.
As for `CCOCCCNC(=O)c1nn(CC)cc1Br`, the cytotoxicity at 10 µM worked out at 1.77%.
Then `OCCN1CCOC2(CCCN(c3ncc(F)cn3)C2)C1` (centres undefined), with 5.98%.
With `N#Cc1ccc(N2CCC3(CC2)CC(N2CCOCC2)CO3)cc1` (centres undefined), the cytotoxicity at 10 µM is 19%.
As for `CC(=O)NCCCSC1CCCN(c2ccccc2F)C1=O` (centres undefined), the cytotoxicity at 10 µM was -0.906%.
`COc1c(C)cnc(CN(C)C(=O)c2cccnc2N(C)C)c1C`: the cytotoxicity at 10 µM was -12.3%.
Regarding `COCc1noc(C2(c3ccc(F)cc3)CCOCC2)n1`, the cytotoxicity at 10 µM is -25.3%.
Then `O=C(c1ccc(C2CCCN2)s1)N1CCC2(CCCO2)CC1` (centres undefined), with -7.13%.
As for `CN(Cc1ccccc1OC(F)(F)F)C(=O)C1CCCN(C(N)=O)C1` (centres undefined), the cytotoxicity at 10 µM worked out at 7.59%.
In the case of `O=C(c1cccnc1O)N1CCC2(CCCO2)CC1`, the cytotoxicity at 10 µM is 7.28%.
With `CCOCCCC(=O)NC1CCN(C(C)c2ccccc2)CC1` (centres undefined) the figure was 4.05%; with `COc1ccc(C(=O)N(C)Cc2cc(C)on2)c(OC)c1`, -11.3%.
Turning to `CN1[C@@H](c2ccccc2)[C@@H](C(=O)NCC2CCOCC2)C[C@@]1(C)C(=O)O`, the cytotoxicity at 10 µM is -40.4%.
On to `COC(=O)CCN1CCC(NC(=O)OC(C)(C)C)CC1`, for which the cytotoxicity at 10 µM stood at 14.7%.
With `Cc1c(-c2nc(-c3cccc(CN4CCOCC4)c3)no2)cnn1C`, the cytotoxicity at 10 µM was -0.988%.
For `c1cnc2c(c1)cc([C@H]1CCCO1)n2CCN1CCCC1`, the cytotoxicity at 10 µM worked out at 0.975%.
As to `CN1CCC2(CCCN(c3nccc(C(F)(F)F)n3)C2)CC1`, the cytotoxicity at 10 µM worked out at 4.14%.
On to `CC(C)c1nsc(N2CCC(OCCN3CCOCC3)CC2)n1`, for which the cytotoxicity at 10 µM was -14.2%.
Then `CN1CCN(Cc2cccnc2)C(=O)C12CCN(C1CCOC1)CC2` (centres undefined), with -111%; and `O=C(CN(CC(O)c1ccc(F)cc1)C1CC1)NC(C1CC1)C1CC1` (centres undefined), with 11.8%.
`Cc1ccc(NC2(C(=O)NCCCc3c(C)n[nH]c3C)CCCC2)cc1`: the cytotoxicity at 10 µM is -10.1%.
`COc1cc2c(cc1-c1nc3c(cnn3C)[nH]1)OCO2`: the cytotoxicity at 10 µM was -8.9%.
`CC(=O)NCCNC(=O)CNC1CCCN(c2ccc(C)nn2)C1` (centres undefined): the cytotoxicity at 10 µM worked out at 3.47%.
For the compound `O=C(Nc1ccc(F)cc1)C1CNCCN1C(=O)CCc1cccnc1` (centres undefined), the cytotoxicity at 10 µM was found to be 2.06%.
For `Cc1cc(-c2cnc(NC3CCCC3)nc2-c2ccoc2C)on1`, the cytotoxicity at 10 µM was found to be 45.7%.
Regarding `Cc1ccc(F)c2c1CCCN2C(=O)c1cn(CC(=O)N(C)C)nn1`, the cytotoxicity at 10 µM was -0.367%.
For the compound `Fc1ccc2[nH]c3c(c2c1)CCN1C(c2ccncc2)N2CCC31CC2` (centres undefined), the cytotoxicity at 10 µM came out at 4.67%.
In the case of `Cc1nc(-c2cc(C(=O)NCCN3CCOCC3)c3ccccn23)cs1`, the cytotoxicity at 10 µM came out at 3.59%.
For the compound `O=C(c1ncccn1)N1CCC[C@]2(C[C@@H](Oc3ncccc3F)CO2)C1`, the cytotoxicity at 10 µM was -4.28%.
For the compound `CN(C(=O)Cn1nc(-c2ccccc2F)ccc1=O)C1CCS(=O)(=O)C1` (centres undefined), the cytotoxicity at 10 µM was found to be 2.21%.
Then `O=S(=O)(Cc1cccc2cccnc12)NC(CO)c1ccco1` (centres undefined), with 4.22%; and `Cn1cc(C(=O)N2CCC(Cc3nccs3)CC2)cn1`, with 7.63%; and `Cc1cc(C(=O)N2CCc3nnc(N)cc3C2)c(C)n1-c1ccccc1`, with 0.591%.
As to `O=c1[nH]c2c(c(=O)n1C1CCCCC1)CCC2Nc1ccccc1Cl` (centres undefined), the cytotoxicity at 10 µM is -10.4%.
In the case of `COCC(=O)N1CC[C@H]2C[C@H](C)O[C@@H]2C1`, the cytotoxicity at 10 µM was -0.877%.
With `CC(C)C(C)(C#N)NC(=O)Cn1nnc(-c2cc3ccccc3o2)n1` (centres undefined) the figure was 5.76%.
